Compound activity (PubChem BioAssay)
Rin1 Abl inh: inhibitors of human Rin1-Abl protein interaction; P00519+Q13671; TR-FRET Rin1/Abl binding, biochemical; inhibition, % at 7.35 µM; hit rate 0.4% among 360,000; AID 588664; in the data active = inhibition above about 5%, passing the limit was not always enough
ABHD5 PLIN5 PPI: inhibitors of human ABHD5-perilipin-5 interaction; Q00G26+Q8WTS1; hit rate 0.78% among 360,000; Split G. princeps luciferase complementation, luminescence, 4 h; AID 602281; inhibition, % at 4 µM;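 active = inhibition above the mean inhibition across every tested compound plus 3 SD, cut at about 22% in these data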
Target sequence (Q00G26 whole entry, looked up): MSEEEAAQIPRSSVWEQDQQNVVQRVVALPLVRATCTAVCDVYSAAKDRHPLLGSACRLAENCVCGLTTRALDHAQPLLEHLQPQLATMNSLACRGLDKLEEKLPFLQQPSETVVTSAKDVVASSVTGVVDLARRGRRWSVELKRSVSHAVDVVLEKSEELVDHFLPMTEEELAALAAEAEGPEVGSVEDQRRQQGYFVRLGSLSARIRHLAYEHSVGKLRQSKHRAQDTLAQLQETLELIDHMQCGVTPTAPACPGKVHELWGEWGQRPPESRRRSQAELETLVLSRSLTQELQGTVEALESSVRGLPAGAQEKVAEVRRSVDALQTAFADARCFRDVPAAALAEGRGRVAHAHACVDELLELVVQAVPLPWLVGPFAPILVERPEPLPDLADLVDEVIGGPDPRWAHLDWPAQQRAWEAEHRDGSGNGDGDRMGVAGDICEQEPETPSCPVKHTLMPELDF
Target sequence (Q8WTS1 whole entry, looked up): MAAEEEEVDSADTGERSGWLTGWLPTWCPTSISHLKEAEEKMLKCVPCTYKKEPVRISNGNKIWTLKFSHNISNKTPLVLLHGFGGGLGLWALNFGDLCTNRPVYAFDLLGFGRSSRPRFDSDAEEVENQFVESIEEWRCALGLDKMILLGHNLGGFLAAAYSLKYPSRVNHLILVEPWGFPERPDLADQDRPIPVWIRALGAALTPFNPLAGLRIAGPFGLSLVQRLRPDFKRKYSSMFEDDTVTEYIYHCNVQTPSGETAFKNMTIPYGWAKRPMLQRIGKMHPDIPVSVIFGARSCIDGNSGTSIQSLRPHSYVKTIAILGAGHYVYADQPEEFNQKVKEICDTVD
NadD inh: NadD (S. aureus) enzyme inhibition | inhibition, % at 20 µM | hit rate 0.78% among 360,000 | purified NadD enzyme, colorimetric absorbance read-out | AID 602399; in the data active = inhibition above about 26%
XiGFP reactiv: reactivates the inactive X chromosome in mouse fibroblasts | XiGFP mouse fibroblasts, % GFP-positive cells imaging, 3 d; cells co-treated with 5-aza-dC sensitizer; scaled so ellipticine positive control = 100% | activation, % at 7.58 µM | AID 743238 | hit rate 0.055% among 360,000;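 active = mean normalized replicate activation at least 10% and every replicate at or above 10%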
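Assay system: SV40-immortalized XiGFP fibroblast cells, line 68-5-11; buffer or medium: DMEM plus 5-aza-dC sensitizer; compound: one concentration, pinned; timing: compounds 3 days, fix/stain 15 min at room temperature; benchmarks: positive control ellipticine, 6 µM final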
Rpn11 inh: Rpn11 (human) deubiquitinase inhibition. O00487. human 26S proteasome, Ub4-pepOG fluorescence polarization; 20S core pre-blocked with epoxomicin. inhibition, % at 20 µM. hit rate 0.59% among 360,000;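 active = inhibition at 20 µM, scaled to each plate's controls, above about 33%, limit read from the data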
NadD inh conf: NadD (S. aureus) inhibition, single concentration confirmation; shares compounds with NadD inh; purified S. aureus NadD, colorimetric enzyme assay; inhibition, % at 20 µM; hit rate 13% among 2,000; in the data active = inhibition mostly above about 42%, no sharp cut-off; inactive = mostly below about 42%
Hits are given with their value; i = inactive; nt = no result given. Only some compounds are listed: those with a hit (about 1.9% of all), similar ones and a draw of the others.

SMILES	Rin1 Abl inh	ABHD5 PLIN5 PPI	NadD inh	XiGFP reactiv	Rpn11 inh	NadD inh conf
Cc1ccccc1-c1ccc([C@H]2[C@H]3CN(C(=O)Nc4ccc(F)cc4)CC(=O)N3[C@H]2CO)cc1	nt	nt	nt	i	nt	nt
CCOc1ccc(CCN2C(=S)N([C@@H](Cc3ccc(O)cc3)CN3CCC[C@@H]3CN3C(=S)NC[C@@H]3CC(C)C)C[C@@H]2Cc2ccc(O)cc2)cc1	i	33.6	48.2	i	i	i
CCS(=O)(=O)N1CCC(C(=O)NCc2ccc(F)cc2)CC1	i	i	i	nt	i	nt
CC(=O)N1[C@@H](CO)[C@@H]2c3ccccc3N(C(=O)c3ccccc3)C[C@@H]21	nt	nt	nt	i	nt	nt
CC(=O)c1cccc([N+](=O)[O-])c1	i	i	i	nt	i	nt
CCOc1ccc(CCN2C(=S)N([C@@H](Cc3ccc(O)cc3)CN3CCCC3CN3C(=S)NC[C@@H]3Cc3ccc(O)cc3)C[C@@H]2CC(C)C)cc1 (stereo partly specified)	i	i	43.2	i	i	i
CC(=O)N(C)C[C@@H]1Oc2ccccc2CC(=O)N(C)C[C@H]1C	nt	nt	nt	i	nt	nt
CC(=O)NS(=O)(=O)c1ccc(NS(=O)(=O)c2ccc3ccccc3c2)cc1	i	i	i	i	i	nt
COc1ccc(NC(=S)N(CCCN2CCOCC2)Cc2cn(C)c3ccccc23)cc1	i	i	i	i	i	nt
CC(C)(Sc1ccc(CCN(CCCCC2CCCCC2)C(=O)NC2CCCCC2)cc1)C(=O)O	i	i	46	i	i	i
Cc1cc(-c2csc(NC(=O)c3ccc(=O)[nH]c3)n2)c(C)n1Cc1ccccc1	i	i	48	i	i	i
Cc1ccc(C(=O)NN2CC(O)=C(c3nc(-c4cccc([N+](=O)[O-])c4)cs3)C2=N)cc1	i	i	33.4	i	i	i
COc1ccccc1-c1ccc([C@H]2[C@@H](CO)N[C@@H]2CNC(=O)C2CCC2)cc1	nt	nt	nt	i	nt	nt
CC(C)c1ccc(-c2nc(N3CCCCC3)[nH]c(=O)c2C#N)cc1	i	i	i	nt	i	nt
O=C(C[C@H]1CC[C@H](NC(=O)Nc2ccccc2F)[C@H](CO)O1)NCc1ccc(F)cc1	nt	nt	nt	i	nt	nt
O=C1[C@H]2[C@@H](c3ccc(Cl)cc3)N3C(=O)N(c4cccc(Br)c4)C(=O)[C@@]3(Cc3ccc(Cl)cc3)[C@H]2C(=O)N1C1CCCCC1	i	i	32	i	i	i
CO[C@H]1CN(C)C(=O)c2ccc(NC(=O)c3cnccn3)cc2OC[C@H](C)N(CC2CC2)C[C@H]1C	nt	nt	nt	i	nt	nt
Cc1cc2cc(CN(Cc3cccs3)C(c3nnnn3C(C)(C)C)C(C)C)c3nnnn3c2cc1C (stereo unspecified)	i	i	31	nt	i	i
O=c1[nH]c(C2CCN(S(=O)(=O)/C=C/c3ccccc3)CC2)nc2c1nnn2Cc1ccc(F)cc1	i	i	35	i	i	i
COc1ccc2c3c([nH]c2c1)[C@@H](CO)N(S(C)(=O)=O)CC31CCN(Cc2nccs2)CC1	nt	nt	nt	i	nt	nt
COc1ccc2c3c([nH]c2c1)[C@@H](CO)N(S(C)(=O)=O)CC31CCN(C(=O)CN(C)C)CC1	nt	nt	nt	i	nt	nt
O=C(C[C@H]1CC[C@@H]2[C@H](COC[C@@H](O)CN2Cc2ccc(Oc3ccccc3)cc2)O1)N1CCCCC1	nt	nt	nt	i	nt	nt
C[C@H](CO)N1C[C@H](C)[C@H](CN(C)C(=O)CCC(F)(F)F)OCCCC[C@H](C)Oc2ccc(NC(=O)NC3CCCCC3)cc2C1=O	nt	nt	nt	i	nt	nt
Cc1sc2nc(CN3CCCC3)nc(N3CCN(S(=O)(=O)c4cccc(F)c4)CC3)c2c1C	i	i	30	i	nt	i
O=c1[nH]c(C2CCN(S(=O)(=O)c3ccc4c(c3)OCCO4)CC2)nc2c1nnn2Cc1ccccc1F	i	i	34	i	i	i
SMILES	Rin1 Abl inh	ABHD5 PLIN5 PPI	NadD inh	XiGFP reactiv	Rpn11 inh	NadD inh conf
CCOc1ccc(CCN2C(=S)N([C@@H](Cc3ccccc3)CN3CCC[C@@H]3CN3C(=S)NC[C@@H]3Cc3ccc(O)cc3)C[C@@H]2CC(C)C)cc1	i	i	31.3	i	i	i
CC(C)N1CC2=C(OC(N)=C(C#N)C2c2cccnc2)/C(=C/c2cccnc2)C1 (stereo unspecified)	i	i	i	nt	i	nt
Cc1cc2cc(CNC(=O)Nc3ccc(Cl)c(Cl)c3)ccc2n1C	i	i	31	i	i	i
COc1ccc(S(=O)(=O)N(C)C[C@@H]2OCCCC[C@@H](C)Oc3ccc(NC(=O)CCC(F)(F)F)cc3C(=O)N([C@@H](C)CO)C[C@@H]2C)cc1	nt	nt	nt	i	nt	nt
Cc1ccc(C)c(Cn2nnc3c(=O)[nH]c(C4CCN(S(=O)(=O)c5ccc(S(=O)(=O)N(C)C)cc5)CC4)nc32)c1	i	i	46	i	i	i
O=C1[C@H]2[C@@H](c3ccc(F)cc3)N3C(=O)N(c4cccc(Br)c4)C(=O)[C@@]3(Cc3ccc(Cl)cc3)[C@H]2C(=O)N1C1CCCCC1	i	i	31	i	i	i
O=C1N[C@H](c2ccccc2)COCc2cn(nn2)CC[C@@H](Cc2ccc(C(F)(F)F)cc2)C(=O)N[C@H](c2ccccc2)COCc2cn(nn2)CC[C@H]1Cc1ccc(C(F)(F)F)cc1	nt	nt	nt	i	nt	nt
Nc1[nH]c(C(=O)c2ccccc2)c(-c2ccc(Cl)cc2Cl)c1C(=O)c1ccc(Cl)c(Cl)c1	nt	i	36	i	nt	i
O=c1[nH]c(CN2CCN(c3ccc(O)cc3)CC2)nc2scc(-c3ccc(Cl)cc3)c12	i	i	37	i	i	i
Cc1sc2nc(C3CC3)nc(N3CCN(S(=O)(=O)c4ccc(F)cc4)CC3)c2c1C	i	i	35	nt	i	i
COc1ccccc1-n1c(SCc2cc(=O)oc3cc(O)ccc23)nc2ccccc2c1=O	i	i	32	i	i	58
C[C@@H]1CCCCO[C@@H](CN(C)S(C)(=O)=O)[C@H](C)CN([C@H](C)CO)C(=O)c2cc(NC(=O)Nc3ccc(C(F)(F)F)cc3)ccc2O1	nt	nt	nt	i	nt	nt
COc1ccc2c3c([nH]c2c1)[C@H](CO)N(C(C)=O)CC31CN(C(C)=O)C1	nt	nt	nt	i	nt	nt
Cc1ccc(/C=C2\C(=N)N3N=C(CC(=O)N4CCOCC4)SC3=NC2=O)o1	i	i	i	i	i	nt
C[C@@H]1CN(C)C(=O)c2cc(N(C)C)ccc2O[C@@H]1CN(C)C(=O)OC(C)(C)C	nt	nt	nt	i	nt	nt
COc1ccc(S(=O)(=O)Nc2ccc3c(c2)C(=O)N([C@@H](C)CO)C[C@H](C)[C@H](CN(C)S(=O)(=O)c2ccccc2)OCCCC[C@H](C)O3)cc1	nt	nt	nt	i	nt	nt
CC(C)(C)C(=O)Nc1ccc(NC(=O)c2ccco2)nc1	i	i	i	i	i	nt
O=C(N/N=C/c1ccc([N+](=O)[O-])o1)c1cc(-c2ccc(-c3ccccc3)cc2)nc2ccccc12	i	i	70	i	i	i
COc1ccc(-c2cc(C(=O)Nc3ccc(S(=O)(=O)Nc4onc(C)c4C)cc3)c3ccccc3n2)cc1	i	i	29	i	i	66
O=C(/C=C/c1cccs1)c1cc(Cl)ccc1O	i	i	i	i	i	nt
COc1ccc2c3c([nH]c2c1)[C@H](CO)N(C(=O)CN1CCOCC1)CC31CCN(C(C)=O)CC1	nt	nt	nt	i	nt	nt
COCC(=O)N1CC(=O)N2[C@@H](CO)[C@@H](c3ccc(C#Cc4cccc(OC)c4)cc3)[C@@H]2C1	nt	nt	nt	i	nt	nt
